pIC50: −log10 of the molar value. Active and inactive are the calls of the source.
Tests used:
[1] = molecular target: T1, Corticotropin-releasing factor receptor 1 (Rattus norvegicus, UniProt P35353); experiment: Displacement of [125I]Tyr0-ovine CRF from CRF1 receptor in rat cortical membrane by gamma counting; format: cell membranes
T1 sequence (P35353 whole entry): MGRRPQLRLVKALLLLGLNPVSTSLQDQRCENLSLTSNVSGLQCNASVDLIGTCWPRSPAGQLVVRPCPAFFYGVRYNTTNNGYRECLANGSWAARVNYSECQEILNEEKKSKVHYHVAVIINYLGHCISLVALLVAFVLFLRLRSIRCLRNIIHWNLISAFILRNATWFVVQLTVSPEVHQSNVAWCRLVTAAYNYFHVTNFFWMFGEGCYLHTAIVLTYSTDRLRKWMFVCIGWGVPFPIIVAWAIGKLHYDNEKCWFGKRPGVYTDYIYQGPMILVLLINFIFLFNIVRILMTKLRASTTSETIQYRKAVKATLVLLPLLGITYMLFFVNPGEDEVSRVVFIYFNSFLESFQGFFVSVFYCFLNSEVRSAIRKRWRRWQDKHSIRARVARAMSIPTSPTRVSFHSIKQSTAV
Method in brief: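 Inhibition of 125I-Tyr0-ovine-CRF binding to rat cortical membranes measured across dilutions of test drug; IC50 derived by iterative curve fitting.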

[2] = tested on: Canis familiaris; experiment: Ex vivo displacement of [125I]Tyr0-ovine CRF from CRF1 receptor in dog at 5 mg/kg, po measured in plasma after 2 hrs; format: functional; conditions: Canis lupus familiaris
Method in brief: (§1)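 Beagle dogs given 5 mg/kg po (free base), in Labrafil or Tween-80/0.5% methylcellulose 1:99; plasma drawn 2 and 10 h postdose, diluted 10-fold in binding buffer, and tested for inhibition of 125I-Tyr0-ovine-CRF binding to rat receptors; mean ± SD, n = 3.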

[3] = tested on: Canis familiaris; experiment: Ex vivo displacement of [125I]Tyr0-ovine CRF from CRF1 receptor in dog at 5 mg/kg, po measured in plasma after 10 hrs; format: functional; conditions: Canis lupus familiaris; method in brief: as §1
[4] = tested on: Rattus norvegicus; experiment: Toxicity in Sprague-Dawley rat assessed as time spent on rotarod at 30 mg/kg, po after 1 hr by rotarod test; format: organism-based; parameters: dose 30 mg/kg, route oral; conditions: in vivo
Method in brief: (§2)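 Male Sprague-Dawley rats received a single oral gavage dose of 30 mg/kg (free base weight) in 0.5% methocel–Tween-80 (99:1) or vehicle alone. Behaviour was assessed 1 h postdose, as time on the rotorod in seconds for the rotorod test and total distance travelled in cm for open-field locomotor activity. Values are mean ± SEM, n = 8 per group.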

[5] = tested on: Rattus norvegicus; experiment: Toxicity in Sprague-Dawley rat assessed as total distance traveled at 30 mg/kg, po after 1 hr by open-field locomotor activity test; format: organism-based; parameters: dose 30 mg/kg, route oral; conditions: in vivo; method in brief: as §2
[6] = tested on: Rattus norvegicus; experiment: Anxiolytic-like activity in Sprague-Dawley rat assessed as increase in time spent in open arms at 18 mg/kg, po measured after 1 hr by elevated plus maze test; format: functional, organism-based; parameters: dose 18 mg/kg
Method in brief: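 Group-housed male Sprague-Dawley rats (180-300 g) dosed po in 0.25% Methocel 1 h before elevated plus maze; arm entry defined as all four paws in arm; percent time in open arms scored; test doses 1.0, 3.0, 10, 30 mg/kg; positive control at 18 mg/kg; n = 13-15/dose; mean ± SEM, ANOVA then Fisher's LSD.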

[7] = tested on: Rattus norvegicus; experiment: Anxiolytic-like activity in Sprague-Dawley rat assessed as decrease in latency to exit dark chamber at 10 mg/kg, po measured after 1 hr by defensive withdrawal test relative to control; format: functional; parameters: scale not given: the % may be the effect or the level left
Method in brief: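 Male Sprague-Dawley rats (180-300 g), individually housed; open field with cylindrical dark chamber; oral dosing in 0.25% Methocel 1 h before a 15 min session scored blind via video; latency to place all four paws in open field recorded, maximum 900 s; test doses 1.0, 3.0, 10, 30 mg/kg; positive control at 10 mg/kg; n = 12/dose; Kruskal-Wallis then Mann-Whitney U.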

[8] = molecular target: T1, Corticotropin-releasing factor receptor 1; experiment: Antagonist activity at CRF1 receptor in rat brain homogenates assessed as inhibition of CRF-stimulted cAMP production; format: functional, tissue-based
Method in brief: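 Rat cortical homogenate (0.8 mg original wet weight tissue) incubated 10 min at 37 °C in 100 mM Tris-HCl pH 7.4, 10 mM MgCl2, 0.4 mM EGTA, 0.1% BSA, 1 mM IBMX, creatine phosphate/phosphocreatine kinase, 100 nM ovine-CRF; started with 1 mM ATP/[32P]ATP; [32P]cAMP separated on Dowex and alumina columns, [3H]cAMP recovery marker; n = 3.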

[9] = molecular target: T2, Corticotropin-releasing factor receptor 1 (Homo sapiens, UniProt P34998); experiment: Binding affinity to CRF1 receptor in human IMR32 cells; format: cell-based, IMR-32
T2 sequence (P34998 whole entry): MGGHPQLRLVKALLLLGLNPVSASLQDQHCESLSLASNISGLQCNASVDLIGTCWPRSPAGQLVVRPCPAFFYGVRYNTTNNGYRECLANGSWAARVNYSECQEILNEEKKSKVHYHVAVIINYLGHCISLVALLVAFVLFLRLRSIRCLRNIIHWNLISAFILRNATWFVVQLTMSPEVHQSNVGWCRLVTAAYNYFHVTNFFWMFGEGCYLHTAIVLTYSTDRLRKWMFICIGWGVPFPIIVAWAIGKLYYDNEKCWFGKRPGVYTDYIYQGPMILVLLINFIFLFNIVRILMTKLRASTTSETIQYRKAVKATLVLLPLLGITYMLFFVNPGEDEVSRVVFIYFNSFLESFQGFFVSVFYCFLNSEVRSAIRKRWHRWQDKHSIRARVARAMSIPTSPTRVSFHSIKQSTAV

Compound | pIC50 [1] | other results
CCN(CC)c1nc(C)nc2c(-c3ccc(OC)c(C)c3C)c(C)nn12 | 7.41 | 
COCCN(CCOC)c1nc(C)nc2c(-c3cc(F)c(OC)cc3Cl)c(C)nn12 | 8.93 | 
COCCN(CCOC)c1nc(C)nc2c(-c3c(C)cc(OC)cc3C)c(C)nn12 | 8.56 | 
CCCN(CC1CC1)c1nc(C)nc2c(-c3ccc(OC)cc3C)c(C)nn12 | 8.71 | 
CCCC(C)Nc1nc(C)nc2c(-c3c(C)cc(OC)cc3OC)c(C)nn12 (centres undefined) | 8.67 | 
COc1ccc(-c2c(C)nn3c(N4CCCC4)nc(C)nc23)c(C)c1 | 7.09 | 
CCCCN(CC)c1nc(C)nc2c(-c3c(C)cc(OC)cc3OC)c(C)nn12 | 8.76 | 
COCC(COC)Nc1nc(C)nc2c(-c3ccc(OC)cc3C)c(C)nn12 | 8.01 | 
CCN(CCOC)c1nc(C)nc2c(-c3c(C)cc(OC)cc3OC)c(C)nn12 | 8.75 | inhibition in vivo at 5 mg/kg [2]: 86%; inhibition in vivo at 5 mg/kg [3]: 54%
CCC(CC)Nc1nc(C)nc2c(-c3cc(F)c(OC)cc3C)c(C)nn12 | 8.72 | inhibition in vivo at 5 mg/kg [2]: 81%; inhibition in vivo at 5 mg/kg [3]: 25%
CCN(CC)c1nc(C)nc2c(-c3cc(OC)c(OC)cc3Br)c(C)nn12 | 8.39 | 
CCC(CC)Nc1nc(C)nc2c(-c3c(C)cc(OC)cc3OC)c(C)nn12 | 8.30 | inhibition in vivo at 5 mg/kg [2]: 80%; inhibition in vivo at 5 mg/kg [3]: 56%
CCC(CC)Nc1nc(C)nc2c(-c3cc(OC)c(OC)cc3Br)c(C)nn12 | 8.22 | 
C=CCN(CC=C)c1nc(C)nc2c(-c3c(C)cc(OC)cc3OC)c(C)nn12 | 9.00 | 
COCCN(CCOC)c1nc(C)nc2c(-c3ccc(OC)cc3)c(C)nn12 | 7.94 | 
CCN(CC)c1nc(C)nc2c(-c3cc(F)c(OC)cc3Cl)c(C)nn12 | 8.79 | 
COCCN(CCOC)c1nc(C)nc2c(-c3cc(OC)c(OC)cc3Br)c(C)nn12 | 8.30 | 
CCCCN(CC)c1nc(C)nc2c(-c3ccc(OC)cc3C)c(C)nn12 | 8.64 | 
CCCN(CCC)c1nc(C)nc2c(-c3ccc(OC)cc3C)c(C)nn12 | 8.59 | 
COCCN(CC1CC1)c1nc(C)nc2c(-c3c(C)cc(OC)cc3OC)c(C)nn12 | 8.74 | 
COc1ccc(-c2c(C)nn3c(N(CCC#N)C4CC4)nc(C)nc23)c(C)c1 | 8.73 | 

Compound | pIC50 [1] | other results
CCC1CCCCN1c1nc(C)nc2c(-c3c(C)cc(OC)cc3OC)c(C)nn12 (centres undefined) | 8.49 | 
CCCN(CCC)c1nc(C)nc2c(-c3c(C)cc(OC)cc3OC)c(C)nn12 | 8.43 | 
CCC(CC)Nc1nc(C)nc2c(-c3ccc(OC)c(C)c3C)c(C)nn12 | 7.95 | 
CC[C@H](C)Nc1nc(C)nc2c(-c3c(C)cc(OC)cc3OC)c(C)nn12 | 8.54 | inhibition in vivo at 5 mg/kg [2]: 72%; inhibition in vivo at 5 mg/kg [3]: 74%
COCCN(CCOC)c1nc(C)nc2c(-c3cc(OC)c(OC)cc3C)c(C)nn12 | 7.86 | 
CCC(CC)Nc1nc(C)nc2c(-c3ccc(OC)cc3)c(C)nn12 | 8.42 | 
COCCN(CCOC)c1nc(C)nc2c(-c3c(C)cc(OC)cc3OC)c(C)nn12 | 8.10 | 
C=CCN(C)c1nc(C)nc2c(-c3c(C)cc(OC)cc3OC)c(C)nn12 | 8.31 | 
CCN(CC)c1nc(C)nc2c(-c3c(C)cc(OC)cc3OC)c(C)nn12 | 8.92 | inhibition in vivo at 5 mg/kg [2]: 56%; inhibition in vivo at 5 mg/kg [3]: 30%
COCCN(CCOC)c1nc(C)nc2c(-c3cc(OC)c(OC)cc3Cl)c(C)nn12 | 8.10 | 
CCOCC(COCC)Nc1nc(C)nc2c(-c3ccc(OC)cc3C)c(C)nn12 | 7.71 | 
CCN(CC)c1nc(C)nc2c(-c3ccc(OC)cc3C)c(C)nn12 | 8.22 | 
CNC1=Nc2ccc(Cl)cc2C(c2ccccc2)=[N+]([O-])C1 [CHLORDIAZEPOXIDE] |  | Time [4]: 121 s; Activity [5]: 2249 cm
CCCN(C)c1nc(C)nc2c(-c3c(C)cc(OC)cc3OC)c(C)nn12 | 8.19 | 
COCC(COC)Nc1nc(C)nc2c(-c3ccc(Cl)cc3Cl)c(C)nn12 | 8.38 | Activity [6]: Active; Activity [7]: 52%
CCCCN(CC)c1nc(C)nc2c(-c3c(C)cc(OC)cc3C)c(C)nn12 | 8.37 | 
CCN(CCC#N)c1nc(C)nc2c(-c3c(C)cc(OC)cc3OC)c(C)nn12 | 8.61 | 
H-DLTFHLLREMLEMAKAEQEAEQAALNRLLLEEA-NH2 | 8.91 | pIC50 [8]: 6.58; pIC50 [9]: 8.70
CCCN(CCC#N)c1nc(C)nc2c(-c3ccc(OC)cc3C)c(C)nn12 | 8.67 | 
COc1cc(C)c(-c2c(C)nn3c(NC4CCC4)nc(C)nc23)c(OC)c1 | 7.76 | inhibition in vivo at 5 mg/kg [2]: 52%; inhibition in vivo at 5 mg/kg [3]: 46%
COc1ccc(-c2c(C)nn3c(NC4CCC4)nc(C)nc23)c(C)c1 | 7.61 | 
